Measured values reported in PMC2745822 (The Journal of pharmacology and experimental therapeutics, 2008).
Several values for one entry are separate records, joined by “and”; a condition that tells them apart may be missing. Equal entries are not always repeated. Where two headings read alike, the source gives them in different places.

What was measured:
rM4 receptor [1] = target: T1, rM4 receptor (Rattus norvegicus, UniProt P08485); settings: ref Shirey et al., 2008; cited from earlier work
T1 sequence (P08485 1-478): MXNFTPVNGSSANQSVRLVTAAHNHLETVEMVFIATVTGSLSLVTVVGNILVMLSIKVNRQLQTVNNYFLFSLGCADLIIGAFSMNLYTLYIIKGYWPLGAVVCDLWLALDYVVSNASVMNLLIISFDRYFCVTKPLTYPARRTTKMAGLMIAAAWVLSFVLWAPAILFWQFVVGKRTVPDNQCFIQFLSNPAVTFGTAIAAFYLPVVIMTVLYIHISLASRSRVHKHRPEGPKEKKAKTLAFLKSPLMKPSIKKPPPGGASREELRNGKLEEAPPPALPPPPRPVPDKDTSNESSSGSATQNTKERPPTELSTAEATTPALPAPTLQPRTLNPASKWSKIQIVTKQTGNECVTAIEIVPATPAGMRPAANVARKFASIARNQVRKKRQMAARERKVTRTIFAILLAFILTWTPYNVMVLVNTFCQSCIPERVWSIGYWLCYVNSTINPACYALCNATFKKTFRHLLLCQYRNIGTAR

rat M4 mAChR [2] = target: T2, rat M4 mAChR (Rattus norvegicus, UniProt P08485); settings: ref Shirey et al., 2008, cited from earlier work
T2 sequence (P08485 1-478): T1 sequence (P08485 1-478)

[3] = ref Shirey et al., 2008; cited from earlier work
other mAChR subtypes = settings: ref Shirey et al., 2008; cited from earlier work
[4] = Formulation into homogeneous dosing solution; format: physicochemical; settings: vehicles acceptable for in vivo studies
Method in brief: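 Test compound was jet-milled to uniform nanoparticles before vehicle formulation. It was then dissolved at 56.6 mg/ml in 10% Tween 80 in double-deionized water, with pH adjusted to about 7.0 using 1 N NaOH. The mixture was sonicated until a uniform homogeneous solution formed, for intraperitoneal dosing.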

[5] = Brain and plasma exposure pharmacokinetic profiling; format: in vivo, rat; settings: male rats, 56.6 mg/kg i.p.; mean ± S.E.M., n = 3
Method in brief: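 Male Sprague-Dawley rats (225–250 g), fasted overnight. Test compound dissolved at 56.6 mg/ml in 10% Tween 80/water, pH ~7.0 (1 N NaOH), sonicated, and given at 56.6 mg/kg i.p. Brain and trunk plasma taken at 0.5, 1, 2 and 4 h, three rats per time point. Brain homogenized in acetonitrile/methanol and plasma precipitated with acidified acetonitrile, both with internal standard. Analyzed by positive-ESI LC-MS-MS, linear 50 ng/ml–100 µg/ml. AUC0-∞ by trapezoidal method.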

[6] = target: T3, human M4 muscarinic receptor (Homo sapiens, UniProt P08173); settings: in presence of compound
T3 sequence (P08173 1-479): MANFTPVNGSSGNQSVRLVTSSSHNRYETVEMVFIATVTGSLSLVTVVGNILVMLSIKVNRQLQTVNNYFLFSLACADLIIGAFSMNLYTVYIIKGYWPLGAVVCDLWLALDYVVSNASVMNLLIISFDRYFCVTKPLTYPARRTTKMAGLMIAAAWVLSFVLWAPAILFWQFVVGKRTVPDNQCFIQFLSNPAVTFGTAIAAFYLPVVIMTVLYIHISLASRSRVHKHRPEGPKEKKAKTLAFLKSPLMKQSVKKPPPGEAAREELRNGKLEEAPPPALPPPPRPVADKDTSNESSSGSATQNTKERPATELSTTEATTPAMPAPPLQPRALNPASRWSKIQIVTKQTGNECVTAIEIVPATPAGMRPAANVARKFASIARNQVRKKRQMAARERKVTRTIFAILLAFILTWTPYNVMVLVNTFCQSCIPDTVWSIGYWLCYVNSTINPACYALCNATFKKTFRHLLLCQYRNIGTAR

[7] = test system: amphetamine-induced hyperlocomotion in rats; test: Amphetamine-induced hyperlocomotion; format: in vivo, rat; settings: 56.6 mg/kg i.p., 30-min pretreatment; 1 mg/kg s.c. amphetamine; 60 min
rat M4 mAChR [8] = target: T2, rat M4 mAChR; format: cell-based; settings: compound alone
rM4 receptor [9] = target: T1, rM4 receptor; test: [3H]NMS equilibrium radioligand binding, membranes from rM4-expressing CHO cells; settings: 0.1 nM [3H]NMS; concentrations up to 30 µM
[10] = test system: panel of 68 discrete GPCRs, ion channels, transporters, and enzymes; test: MDS Pharma LeadProfiling Screen radioligand binding panel; settings: 10 µM; for VU0152099 with the single exception of GABAA receptors
[11] = test system: motor performance in rats; test: Rotorod test; format: in vivo, rat; settings: 30, 56.6, or 100 mg/kg i.p., 30-min pretreatment
Method in brief: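 Rats got one 120-s training trial, then two 85-s trials about 10 min apart, on a 7.5-cm rod turning at a constant 20 rpm. They were pretreated i.p. for 30 min with vehicle or test compound (30, 56.6 or 100 mg/kg, salt form, 1.0 ml/kg in 10% Tween 80/water, pH ~7.0). Time on the rod was recorded, capped at 85 s. Analysis was one-way ANOVA with Dunnett's test versus vehicle.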

[12] = test system: amphetamine-induced hyperlocomotion in rats; settings: ref Stanhope et al., 2001; cited from earlier work
[13] = ref Bodick et al., 1997; Shekhar et al., 2001, 2008; cited from earlier work

Compound	decrease in the ACh Ki (rM4 receptor [1])	EC50 (rat M4 mAChR [2]; read-out: M4 EC50)	potentiation (-fold shift) of the M4 ACh CRC (rat M4 mAChR [2])	log P [3]	activation of the other mAChR subtypes (other mAChR subtypes)	formulation into homogeneous dosing solution [4]	Mean AUC (0-∞) brain [5]	Mean AUC(0-∞) plasma [5]	t1/2 brain [5]	t1/2 plasma [5]	maximal response to ACh [6]	effect on amphetamine-induced hyperlocomotion [7]	response in the absence of an ACh EC20 (agonist activity) (rat M4 mAChR [8])	displacement of [3H]NMS (rM4 receptor [9])	displacement of binding, all targets tested [10]	effect on performance in the rotorod test [11]	effect on amphetamine-induced hyperlocomotion [12]	clinical efficacy [13]
Cc1cc(C)c2c(N)c(C(=O)NCc3ccc(Cl)cc3)sc2n1 [VU10010, 3-amino-N-(4-chlorobenzyl)-4,6-dimethylthieno[2,3-b]pyridine-2-carboxamide]	14 fold	~400 nM	47 fold	~ 4.5 and 4.5	causes no activation of the other mAChR subtypes	unable to formulate VU10010 into a homogeneous solution in any acceptable vehicle	–	–	–	–	–	–	–	–	–	–	–	–
COc1ccc(CNC(=O)c2sc3nc(C)cc(C)c3c2N)cc1 [VU0152100, 3-amino-N-(4-methoxybenzyl)-4,6-dimethylthieno[2,3-b]pyridine carboxamide]	–	–	–	–	–	afforded homogeneous dosing solutions in multiple vehicles acceptable for in vivo studies	5726.35 ± 694.68 ng·h/g	6570.35 ± 235.87 ng·h/mL	1.12 ± 0.01 h	1.62 ± 0.69 h	approximately 130%	produced robust decreases in amphetamine-induced hyperlocomotion	neither VU0152099 nor VU0152100 elicited a response	neither M4 PAM displaced	less than 50%	had no effect on performance in the rotorod test	–	–
CCCCCCOc1nsnc1C1=CCCN(C)C1 [xanomeline, 3-[3-hexyloxy-1,2,5-thiadiazo-4-yl]-1,2,5,6-tetrahydro-1-methylpyridine]	–	–	–	–	–	–	–	–	–	–	–	–	–	–	–	–	reversal of amphetamine-induced hyperlocomotion in rats	demonstrated efficacy as both a cognition-enhancing agent and an antipsychotic agent
